Sampled rows, rich in hits. Any-hit rate of the full collection: about 2.5%.
PglD inh: PglD (C. jejuni) enzyme inhibition; purified PglD enzyme, DTNB colorimetric CoA detection; inhibition, % at 12.5 µM; actives 0.098% (n = 360,000); in the data active = inhibition above about 16%, passing the limit was not always enough; inconclusive = no clear call, values can overlap the other calls
SIRT5 inh: sirtuin-5 (human) deacylase inhibition. Purified SirT5, succinyl-peptide AMC, trypsin-coupled fluorescence. actives 1.1% (n = 330,000). AID 652115. inhibition, % at 15 µM; in the data active = inhibition above about 15%; inconclusive = no clear call, values can overlap the other calls
Target sequence (Q9NXA8 whole entry, looked up): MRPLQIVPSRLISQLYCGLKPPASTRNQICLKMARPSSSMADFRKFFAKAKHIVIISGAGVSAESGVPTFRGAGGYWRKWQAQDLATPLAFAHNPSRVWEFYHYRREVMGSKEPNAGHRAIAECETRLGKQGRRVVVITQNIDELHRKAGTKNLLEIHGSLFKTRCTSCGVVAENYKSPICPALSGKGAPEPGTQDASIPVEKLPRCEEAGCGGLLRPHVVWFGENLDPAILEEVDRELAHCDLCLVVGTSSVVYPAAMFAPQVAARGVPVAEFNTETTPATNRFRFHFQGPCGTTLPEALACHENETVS
E-sel inducer: E-selectin induction on HUVECs; P16581; HUVEC E-selectin immunofluorescence imaging; normalized: neutral wells 0, TNF-alpha wells 100; activation, % at 7.58 µM; actives 0.37% (n = 260,000); AID 686992;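 active = mean E-selectin-positive cell signal at least 10% of the positive control, reached in at least 60% of replicates, without over 20% cell loss; inconclusive = no rule given, readout overlaps actives, possibly toxicity-flagged; inactive = the rest, including those meeting only one limit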
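Assay system: HUVEC, human umbilical vein endothelial cells / Amount: 3,000 HUVEC/well / Controls: TNF-alpha positive control, DMSO neutral control / Compound dosing: single concentration / Medium: EGM-2 over gelatin coat / Evaluation: percent E-selectin-positive cells / Signal: immunofluorescence imaging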
DENV2 CPE: inhibitors of DENV2 cytopathic effect; CPE inhibition, % at 9.99 µM; AID 651640; actives 1.7% (n = 350,000); DENV2-infected cells, cytopathic effect rescue, plate reader; in the data active = CPE inhibition above about 20%, passing the limit was not always enough; inconclusive = no clear call, values can overlap the other calls; tested in BHK-21 cells;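 also: 0% = median of neutral control wells and 100% = median of positive control wells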
ERAP1 HTS inh: blocks human ERAP1 aminopeptidase activity; Q9NZ08; recombinant ERAP1, Leu-AMC fluorescence, 60 min; AID 652197; inhibition, % at 10.7 µM; actives 0.15% (n = 340,000);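 active = mean replicate inhibition of at least 30%, or all replicates individually reaching that 30% level; inactive = mean below 30% and not every replicate reaching it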;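 also: 0% = neutral control wells and 100% = L-leucinethiol positive control wells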
Active calls of the source: *; ? = inconclusive; . = no result shown.

SMILES	PglD inh	SIRT5 inh	E-sel inducer	DENV2 CPE	ERAP1 HTS inh
O=C(NCCc1ccccn1)c1nc(Cn2cc(Br)cn2)no1	2	11	.	1	0
C[C@@H]1CN([C@H](C)CO)C(=O)Cc2cc(NC(=O)CCC(F)(F)F)ccc2O[C@@H]1CN(C)S(C)(=O)=O	.	.	39*	.	.
Cc1ccc(S(=O)(=O)Nc2ccc3c(c2)C(=O)N([C@@H](C)CO)C[C@@H](C)[C@H](CN(C)Cc2ccccc2)OCCCC[C@H](C)O3)cc1	.	17*	.	-7	2
Cc1cc(-c2onc(C)c2C(=O)N/N=C/c2ccccc2)no1	.	1	.	-5	-2
O=C1NC(Cc2ccc(O)cc2)c2nc3cc(F)c(F)cc3c(=O)n2-c2cc3ccccc3cc21 (stereo unspecified)	4	.	1	1	.
C[C@@H]1CN([C@@H](C)CO)C(=O)c2cccc(NS(=O)(=O)c3ccccc3)c2O[C@@H]1CN(C)CC1CCCCC1	5	1	0	24*	0
O=C(O)c1nn(-c2cccc(C(F)(F)F)c2)ccc1=O	.	2	2	2	-4
COc1ccccc1-c1ccc2c(c1)O[C@@H](CN(C)S(=O)(=O)c1ccccc1)[C@@H](C)CN([C@H](C)CO)S2(=O)=O	-1	4	2	2	0
CC(=O)Nc1ccc(NC(=O)C2CCN(C(=O)c3ccc([N+](=O)[O-])cc3)CC2)cc1	.	-2	-1	2	4
O=C(COC(=O)c1cccnc1Cl)NC(=O)c1ccc(OC(F)F)cc1	-5	-1	.	-10	2
Cc1ccc(-c2nn3c(=O)c(C)nnc3s2)cc1	2	.	.	.	.
CC(C)CC1Nc2ccc(C(=O)NCc3ccc4c(c3)OCO4)cc2NC1=O (stereo unspecified)	7	.	.	.	.
CCS(=O)(=O)Nc1ccc2c(c1)C(=O)N(C)C[C@@H](OC)[C@@H](C)CN[C@H](C)CO2	-2	-3	0	55*	1
O=C1CN(S(=O)(=O)Cc2ccccc2)C[C@H]2[C@H](c3ccc(C#Cc4ccc(F)cc4)cc3)[C@@H](CO)N12	.	7	-1	38*	-3
C=CCN(c1ccccc1)S(=O)(=O)c1cccc(C(=O)OCC(=O)NC2CC2)c1	3	-3	.	-4	11
CC(C)CCCCCCCCc1cccc(O)c1C(=O)O	.	20*	.	8	1
COc1ccc(S(=O)(=O)N(C)C[C@@H]2OCCCC[C@@H](C)Oc3ccc(NS(=O)(=O)c4ccc(F)cc4)cc3C(=O)N([C@H](C)CO)C[C@H]2C)cc1	-1	18*	1	13	0
COc1ccccc1NC(=O)N[C@H]1CC[C@@H](CCNC(=O)c2ccc3c(c2)OCO3)O[C@H]1CO	0	-1	0	7	0
CC(C)(C)NC(=O)c1cc(NC(=O)c2cccs2)cc(NC(=O)c2cccs2)c1	-1	.	.	.	.
O=C(c1ccc2c(c1)OCO2)N1CC(=O)N2[C@H](C1)[C@@H](c1ccc(C#CCC3CCCC3)cc1)[C@@H]2CO	.	18*	-1	9	-1
C[C@@H]1CN([C@H](C)CO)C(=O)Cc2cc(NC(=O)CCCCCC(=O)Nc3ccccc3N)ccc2O[C@@H]1CN(C)S(C)(=O)=O	-2	.	17	91*	0
O=C(Cn1c(NCCO)nc2ccccc21)c1ccc(F)cc1	0	-1	0	-4	-1
COc1ccc(NC(=O)N(C)C[C@H]2Oc3ccc(NC(=O)c4ccncc4)cc3CC(=O)N([C@H](C)CO)C[C@H]2C)cc1	-2	-2	42*	10	5
Cn1ccnc1C(OC(=O)c1ccccc1)C(F)(F)F (stereo unspecified)	-7	15*	0	-6	2
